Activity calls are given as the source filed them. The calls are words filed in the database; no cut-off is given here.
Key:
MCF7 [1] = assay: Cytotoxicity against human MCF7 cells by Alamar blue assay; format: functional, cell-based
Summary of the method: (§1)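 MCF-7 cells in improved MEM (Richter's) with L-glutamine, 10% FBS and 1% penicillin/streptomycin. 1-3×10^3 cells/well preincubated 24 h at 37 °C, 5% CO2. DMSO solutions added in duplicate at 0.001–50 μM final, then 72 h exposure. AlamarBlue added for 6 h; fluorescence read ex 530/em 590 nm. IC50 by sigmoidal fit of % growth against time-zero and vehicle.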

A549 [2] = assay: Cytotoxicity against human A549 cells by Alamar blue assay; format: functional, cell-based
Summary of the method: (§2)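 A549 cells in Ham's F-12 (Kaighn's) with 10% FBS and 1% penicillin/streptomycin. Seeded at 1-3×10^3 cells/well for 24 h at 37 °C, 5% CO2. Compound in DMSO added in duplicate at 0.001–50 μM final, then 72 h. Fresh medium plus AlamarBlue for 6 h; fluorescence ex 530/em 590 nm. % growth relative to time-zero and vehicle; IC50 from Hill-equation non-linear fit.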

[3] = Enhancement of DNA binding affinity in presence of Cu2+/Ni2+
MCF7 [4] = assay: Cytotoxicity against human MCF7 cells after 24 hrs; format: functional, cell-based; conditions: MCF7, 24 h
A549 [5] = assay: Cytotoxicity against human A549 cells after 24 hrs; format: functional, cell-based; conditions: A549, 24 h
MCF7 [6] = assay: Cytotoxicity against human MCF7 cells after 72 hrs; format: functional, cell-based; conditions: MCF7, 72 h; summary of the method: as §1
A549 [7] = assay: Cytotoxicity against human A549 cells after 72 hrs; format: functional, cell-based; conditions: A549, 72 h; summary of the method: as §2
MCF7 [8] = assay: Cytotoxicity against human MCF7 cells after 72 hrs in presence of CuCl2; format: functional, cell-based; conditions: MCF7, 72 h
Summary of the method: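 MCF-7 cells in Richter's improved MEM with 10% FBS. Compound given with 10 μM CuCl2 for 72 h at 37 °C, 5% CO2, in duplicate. AlamarBlue for 6 h, fluorescence ex 530/em 590 nm. IC50 by non-linear Hill fit of % growth referenced to time-zero and vehicle wells.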

A549 [9] = assay: Cytotoxicity against human A549 cells after 72 hrs in presence of CuCl2; format: functional, cell-based; conditions: A549, 72 h
Summary of the method: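 A549 cells in Ham's F-12 (Kaighn's) with 10% FBS and penicillin/streptomycin. Compound plus 10 μM CuCl2 for 72 h at 37 °C, 5% CO2, in duplicate. Viability by AlamarBlue fluorescence (ex 530/em 590 nm) after 6 h. IC50 from non-linear fit of % growth versus time-zero and vehicle controls.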

A549 [10] = assay: Cytotoxicity against human A549 cells after 24 hrs in presence of CuCl2; format: functional, cell-based; conditions: A549, 24 h
MCF7 [11] = assay: Cytotoxicity against human MCF7 cells after 24 hrs in presence of CuCl2; format: functional, cell-based; conditions: MCF7, 24 h

Row | Structure (SMILES) | IC50 (MCF7 [1]) [µM] | IC50 (A549 [2]) [µM] | Activity [3] | also measured
1 | O=C(OCCOCCOCCOCCO)c1cccc2oc(-c3ccccc3O)nc12 | 13 | 11 | Active | 
2 | CCCCNC(=O)c1cccc2oc(-c3ccccc3O)nc12 | 30 | 14 | Active | 
3 | CNC(=O)c1cccc2oc(-c3ccccc3O)nc12 | 10 | 11 | Active | 
4 | O=C(NCCOCCO)c1cccc2oc(-c3ccccc3O)nc12 | > 50 | 41 | inactive | 
5 | CO[C@@]12[C@H](COC(N)=O)C3=C(C(=O)C(C)=C(N)C3=O)N1C[C@@H]1N[C@@H]12 [MITOMYCIN] |  |  |  | IC50 (MCF7 [4]): 5 µM; IC50 (A549 [5]): 4.5 µM; IC50 (MCF7 [6]): 1.2 µM; IC50 (A549 [7]): 0.24 µM
6 | COC(=O)c1cccc2oc(-c3cccc4oc(-c5ccccc5O)nc34)nc12 |  |  |  | IC50 (MCF7 [4]): 31 µM; IC50 (A549 [5]): 17 µM; IC50 (MCF7 [6]): 1.7 µM; IC50 (MCF7 [8]): 1.2 µM; IC50 (A549 [9]): 0.2 µM; IC50 (A549 [7]): 1 µM; IC50 (A549 [10]): 4.5 µM; IC50 (MCF7 [11]): 4.6 µM
7 | O=C(NCCCCCCO)c1cccc2oc(-c3ccccc3O)nc12 | 31 | 39 | inactive | 
8 | COc1ccccc1-c1nc2c(C(=O)O)cccc2o1 | > 50 | > 50 |  | 
9 | COC(=O)c1cccc2nc(-c3ccccc3O)oc12 | 7 | 35 |  | 
10 | COC(=O)c1cccc2oc(-c3ccccc3O)nc12 | 4 | 12 | Active | 
11 | CCOC(=O)c1cccc2oc(-c3ccccc3O)nc12 | 15 | 40 | Active | 

Source: ChEMBL document CHEMBL1143149, “Synthesis, metal ion binding, and biological evaluation of new anticancer 2-(2'-hydroxyphenyl)benzoxazole analogs of UK-1” (Bioorg Med Chem, 2008)
